Screening results as filed in PubChem BioAssay.
D1 allo mod: D1 CRE-luciferase signal change, two-sided – cell-based, HEK293 D1, dopamine EC30, D1 allosteric modulator project, primary screen. D(1A) dopamine receptor (Homo sapiens), P21728. dopamine EC30 potentiation; actives deviate in either direction. B-score at 10 µM. 58,000 compounds, 5.9% hits;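 active means luminescence count or its row- and column-corrected plate score outside the 99.7% band of the plate's sample wells, on either side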
RORa activator: activators of orphan receptor RORA, primary screen, cell-based, luminescence | Nuclear receptor ROR-alpha (Homo sapiens), P35398 | CHO-K1 Gal4-RORA LBD luciferase reporter; percent increase over mock-subtracted basal signal | activation, % at 10 µM | 65,000 compounds, 1.5% hits | AID 560, 2006;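 active means activation above the mean of all tested compounds plus 3 SD, cut at about 49% in these data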
SF-1 act: activators of human SF-1, primary screen, cell-based, CHO-K1, Gal4-SF-1 LBD, luciferase luminescence; AID 522, 2006; Steroidogenic factor 1 (Homo sapiens), Q13285; 65,000 compounds, 1.9% hits; activation, % at 10 µM; CHO-K1 Gal4-SF-1 LBD luciferase reporter; % increase over DMSO SF-1-specific signal;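 active means activation above the mean activation of all tested compounds plus 3 SD, cut at about 50% in these data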
Target sequence (Q13285 whole entry, looked up, the tested form may be a part): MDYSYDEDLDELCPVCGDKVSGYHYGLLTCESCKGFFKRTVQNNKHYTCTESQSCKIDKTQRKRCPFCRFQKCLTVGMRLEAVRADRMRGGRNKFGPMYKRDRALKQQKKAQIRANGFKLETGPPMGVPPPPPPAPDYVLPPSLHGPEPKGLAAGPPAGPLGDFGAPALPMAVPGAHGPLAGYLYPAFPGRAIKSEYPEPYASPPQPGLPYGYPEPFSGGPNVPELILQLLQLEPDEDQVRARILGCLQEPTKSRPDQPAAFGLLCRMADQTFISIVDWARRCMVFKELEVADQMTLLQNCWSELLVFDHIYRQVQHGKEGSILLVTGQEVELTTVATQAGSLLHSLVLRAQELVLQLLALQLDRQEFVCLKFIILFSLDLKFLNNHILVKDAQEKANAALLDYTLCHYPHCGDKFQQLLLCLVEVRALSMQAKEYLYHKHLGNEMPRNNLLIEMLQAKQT
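Test system: transient Gal4-SF-1 LBD reporter, CHO-K1; Amount: 4,000 CHO-K1 cells per well; Doses: 10 µM only; Timing: compound exposure 20 h at 37 °C; Signal: luciferase light emission; Read-out basis: percent activation relative to DMSO median and mock-transfected background; Control set: DMSO negative control and −SF1 background wells; Replicates: one test per compound.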
M1 antag: antagonists of rat M1 muscarinic receptor; Muscarinic acetylcholine receptor M1 (Rattus norvegicus), P08482; CHO-M1 cells, Fluo-4 calcium, ACh EC80 antagonist mode; hits give low values; B-score at 10 µM; 64,000 compounds, 3.4% hits; AID 628, 2007;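 active means calcium fluorescence response, raw or row-and-column corrected B-score, differing from the plate sample mean either way at a set confidence level, mostly lower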
Htt clearance: clearance of mutant huntingtin inclusions, primary screen, imaging, HeLa Exon1htt(103Q)mCFP, confocal imaging. 47,000 compounds, 0.42% hits. aggregate imaging; zero = plate's median compound well. inhibition, % at 1.5 µM. AID 853, 2007;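 active means inhibition of aggregate fluorescence above about 70%, also judged a hit by eye on the cell image, limit read from the data, passing the limit was not always enough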;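 further: cells exposed to compound for three days before fixation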
M1 ag: M1 muscarinic receptor agonists, primary screen, CHO-M1 cells, Fluo-4 calcium, agonist mode; Muscarinic acetylcholine receptor M1; Fluo-4 calcium fluorescence; hits give high values; B-score at 10 µM; AID 626, 2007; 64,000 compounds, 3% hits;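 active means fluorescence rise, raw or as B-score row- and column-corrected plate score, outside the 99.7% band of its plate's samples, either direction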
Hits are given with their value; . = inactive; / = no result given. In the library only some 11% were active in any assay of this set; here they are far more common.

SMILES	D1 allo mod	RORa activator	SF-1 act	M1 antag	Htt clearance	M1 ag
COCc1cc(=O)n2[nH]c(-c3cccc(Br)c3)cc2n1	.	53	.	.	.	.
O=C(Nc1cccc(Br)c1)c1cc2ccccc2o1	.	71.0	.	.	.	.
Cc1ccc(-c2nnc3ccc(SCC(=O)N4CCCCC4)nn23)cc1	.	.	.	.	/	.
COCCn1c(CN2CCN(c3cccc(Cl)c3)CC2)nc2c1c(=O)n(C)c(=O)n2C	-3.54	.	.	.	/	.
CN(C)C=NCCn1c(N2CCOCC2)nc2c1c(=O)n(C)c(=O)n2C	-3.78	.	.	.	/	.
Cn1c(SCc2ccc(C#N)cc2Cl)nc2ccccc21	.	81.8	.	.	/	.
CC1(C)Cc2c(sc3ncn4nc(-c5ccco5)nc4c23)CO1	5.93	.	.	.	/	.
COCCOC(=O)C1=C(C)N=C2SCCC(=O)N2C1c1ccc(OC(=O)c2ccco2)cc1 (configuration not stated)	.	.	.	.	/	.
Cc1ccc(Nc2nnns2)cc1C	.	.	.	.	/	.
CCOC(=O)c1sc(NC(=O)C(CC)Sc2nnc3c4ccccc4n(CC)c3n2)nc1C (configuration not stated)	4.18	.	.	.	/	.
CCCCNC(=O)C(C#N)c1nc2ccccc2nc1N1CCN(c2ccccc2F)CC1 (configuration not stated)	.	.	.	.	.	36
O=C(Nc1nc2ccc(Cl)cc2s1)c1ccc(Br)o1	.	54	.	.	.	.
Cc1cc(C)c2nc(N3CCCC(C(=O)N4CCC(C(N)=O)CC4)C3)sc2c1 (configuration not stated)	-4.15	.	.	.	.	.
COc1ccc(C2(C(N)=O)CCCCC2)cc1OC	8.5	.	.	.	.	.
Cc1ccc(OCC(=O)Nc2ccc(N(C)C)cc2)cc1	.	.	.	.	.	.
Nc1nc(N)c2sc3nc4c(cc3c2n1)CCC4	.	56	57	.	.	.
CC1(C)CC(=O)C(C=Nc2ccccc2)=C(O)C1	.	.	63.9	.	.	.
CCOC(=O)C1CCCN(C(=O)c2ccc3c(=O)n(CCOC)c(=S)[nH]c3c2)C1 (configuration not stated)	.	.	.	.	/	.
CN1CCN(/C=N/c2sc3c(c2C#N)CCCCC3)CC1	.	.	54.5	.	.	.
O=C(Nc1cccnc1)c1ccc(Oc2ccccc2)cc1	-6.38	.	.	.	.	.
Cc1ccc(OCn2c(=O)sc3ccccc32)cc1	.	.	.	.	/	.
Cc1cc(C(=O)CN2C(=O)c3ccccc3C2=O)c(C)n1C1CC1	.	.	55.6	.	.	.
O=C(NCCCn1ccnc1)c1cc(-c2cccs2)on1	.	91.8	67.0	.	/	.
COc1cccc(C(=O)Oc2cc(-c3ccccc3)no2)c1	/	/	/	/	.	/
CCCNC(=O)NC(=O)COC(=O)c1ccc(OC)c(S(=O)(=O)N2CCCc3ccccc32)c1	.	.	.	.	/	.
SMILES	D1 allo mod	RORa activator	SF-1 act	M1 antag	Htt clearance	M1 ag
OC(COc1ccc2ccccc2c1Cl)CN1CCOCC1 (configuration not stated)	.	.	54.5	.	.	.
COc1ccc(OCCCSc2ncccn2)cc1	/	63.0	.	.	/	.
COc1ccccc1CC(=O)NCc1ccc2c(c1)OCO2	.	.	.	.	.	.
Cc1sc2nc(SCC(=O)NCc3ccco3)n(CCc3ccccc3)c(=O)c2c1C	.	.	.	.	.	.
CC1(C)OC(=O)C(=CNC(Cc2c[nH]c3ccccc23)C(=O)O)C(=O)O1 (configuration not stated)	.	.	.	.	.	.
Cc1ccc(S(=O)(=O)Cn2nnnc2CN(Cc2ccco2)CC2CCCO2)cc1 (configuration not stated)	.	.	.	.	.	.
COc1cccc(-c2noc(CCC(=O)Nc3cccnc3)n2)c1	.	.	.	.	/	.
CCOC(=O)c1c(NC(=O)CSc2n[nH]c(-c3ccco3)n2)sc(C)c1C	6.88	.	.	.	/	.
COc1cc2ccccc2cc1C(=O)Nc1cccnc1	/	76.7	49.5	.	/	.
CCOC(=O)c1c(C)c(C(=O)NCc2cccnc2)c(C)n1CC	.	.	.	.	/	.
Cc1ccc(S(=O)(=O)C(C#N)c2nc3ccccc3nc2N2CCCCC2)cc1 (configuration not stated)	.	.	.	.	/	.
CC1CCC(NC(=O)CC2Oc3ccccc3NC2=O)CC1 (configuration not stated)	.	.	.	.	/	.
Nc1nc(CSc2ncn(-c3ccccc3)n2)cs1	.	.	59.4	.	.	.
Cc1ccc(S(=O)(=O)Nc2nc3ccccc3nc2NCc2ccco2)cc1	.	.	.	.	.	.
CCOC(=O)CSc1nc2cc(OC)ccc2cc1C#N	.	68.0	104.1	.	.	.
CSc1ccc(S(=O)(=O)Nc2ccc(F)cc2)cc1	.	.	.	.	.	.
CCC(=O)Nc1cc2nn(-c3ccc(OC)cc3)nc2cc1C	-5.02	.	.	.	/	.
O=C(CC(=O)c1ccccc1)Nc1ccc2c(c1)OCCO2	.	.	60.8	.	/	.
Cc1nn(C)cc1/C=N/O	.	.	.	.	/	.
N#CC1=C(N)C(C#N)(C#N)C(c2cccnc2)C2CCCC=C12 (configuration not stated)	.	.	.	.	/	7.93
O=C(CCNc1n[nH]c(=O)[nH]c1=O)N1CCOCC1	/	.	.	.	.	.
O=CNC(=O)c1ccccc1C(=O)O	/	.	.	.	/	.
COc1ccc(C2(O)CCN(CC(=O)Nc3nccs3)CC2)c(OC)c1	.	.	.	.	.	.
CCCN1Cc2cccc(C(=O)Nc3cc(OC)cc(OC)c3)c2C1=O	.	.	.	.	/	.
O=C(CCn1nnc2ccccc21)Nc1nnc(-c2ccccc2F)s1	/	.	.	.	.	.
N=C1C(c2nc3ccccc3[nH]2)=C(O)CN1c1ccccc1	.	.	50	.	/	.
Cc1ncoc1C(=O)Nc1ccc(Oc2ccccc2)cc1	.	.	58.7	.	.	.
O=C1C2CCCN2C(c2ccc(Cl)cc2)N1c1nccs1 (configuration not stated)	.	.	.	.	.	.
COCCNC(=O)CN1CCC(NC(=O)Nc2ccc(C(F)(F)F)cc2)CC1	.	.	.	.	.	.
